Screening results (PubChem)
p47phox inh = p47phox/p22phox peptide binding inhibitors, primary screen, biochemical, uHTS, NADPH oxidase regulatory subunit. 220,000 compounds, 0.53% hits. Neutrophil cytosol factor 1 (Homo sapiens), P14598. fluorescence polarization, 2 h. inhibition, % at 24.7 µM;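 active = inhibition above about 30%, limit read from the data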;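 also: 0% = p47phox with labelled peptide and 100% = labelled peptide alone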
Target sequence (P14598 whole entry, looked up): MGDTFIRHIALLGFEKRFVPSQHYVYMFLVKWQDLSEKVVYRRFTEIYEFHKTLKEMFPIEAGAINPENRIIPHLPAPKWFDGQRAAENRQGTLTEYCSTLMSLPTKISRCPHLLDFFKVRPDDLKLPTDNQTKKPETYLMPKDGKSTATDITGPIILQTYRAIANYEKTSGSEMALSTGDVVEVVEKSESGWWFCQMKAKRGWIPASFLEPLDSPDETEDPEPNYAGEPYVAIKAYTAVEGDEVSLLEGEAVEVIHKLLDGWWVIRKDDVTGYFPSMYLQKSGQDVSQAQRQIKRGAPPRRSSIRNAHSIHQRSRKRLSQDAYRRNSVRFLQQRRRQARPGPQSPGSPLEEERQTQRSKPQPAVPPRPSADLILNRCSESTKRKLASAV
WT yeast gro inh = growth inhibition of WT strain, primary screen, mitochondrial fusion inhibitor project, WT and mutant strains, chemical genetic; mitochondrial fusion phenotypic screen; inhibition, % at 10 µM; 190,000 compounds, 2.1% hits; AID 1362, 2008; in the data active = inhibition above about 58%; tested in S. cerevisiae
Hck-Nef inh = inhibitors of Nef-activated human Hck kinase, primary screen, biochemical, Z-Lyte FRET, 384-well, Hck-YEEI | Tyrosine-protein kinase HCK (Homo sapiens), P08631 | Recombinant Hck-YEEI plus Nef, Z-Lyte FRET kinase assay | inhibition, % at 20 µM | 220,000 compounds, 0.68% hits;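 active = Hck-Nef kinase inhibition above about 50%, limit read from the data; inactive = inhibition below that limit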;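 also: 0% = DMSO with Hck plus Nef and 100% = Hck alone without Nef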
RAM network inh = inhibitors of the yeast RAM network, primary screen, dse1pr::URA3 reporter, 5-FOA selection. S. cerevisiae dse1pr::URA3 reporter, 5-FOA growth OD615, 2 d; analog-sensitive cbk1-as2 kinase mutant strain. inhibition, % at 50 µM. 190,000 compounds, 1.8% hits. AID 868, 2007;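 active = inhibition above a set limit, 3 SD over mean compound inhibition, cut at about 8.4% in these data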;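 also: 0% = DMSO-only wells with no growth and 100% = 10 µM 1-NA-PP1 full growth; inhibition rescues growth on 5-FOA so higher OD means more RAM inhibition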
Biofilm kill mix = clotrimazole potentiators killing C. albicans biofilm, primary screen, 4-compound mixtures. 120,000 compounds, 0.02% hits. AID 1242, 2008. C. albicans biofilm persisters + clotrimazole, fluorescence viability; primary screen in compound mixtures of four per well. inhibition, % at 7.6 µM;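 active = inhibition above 30.3% in the primary screen of four-compound pools, then above 30% when the compound was retested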;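 also: compounds exposed to preformed 24 h biofilms for 48 h; 0% = untreated biofilm control and 100% = clotrimazole plus chlorhexidine kill blank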
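Assay system: C. albicans biofilms / Medium: RPMI/MOPS medium, pH 7.0 / Schedule: biofilm formation 24 h, compound exposure 48 h, 37 °C / Measured by: Alamar Blue fluorescence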
Arbovirus inh = antivirals against arbovirus infection, primary screen, cell-based, full library, 10K replicate subset; 200,000 compounds, 0.37% hits; arbovirus infection cell-based antiviral screen; inhibition, % at 10 µM; in the data active = inhibition above about 30%
* = called active by the depositor; · = no result shown; ! = not active in a repeat. A selection: hits, their analogues and other compounds. The true share with any hit is near 4.6%.

SMILES | p47phox inh | WT yeast gro inh | Hck-Nef inh | RAM network inh | Biofilm kill mix | Arbovirus inh
Cc1onc(-c2c(F)cccc2Cl)c1C(=O)NC1CCSC1=O (stereo not given) | 3 | 10 | 1 | 0 | · | 13
CCc1ccc(S(=O)(=O)NCCc2csc(-c3ccccc3)n2)s1 | -13 | -11 | 5 | 8.5* | · | -33
Cc1nc(C)c(-c2csc(Nc3ccc(F)cc3)n2)s1 | -6 | 73* | -21 | 1 | 9 | -4
CCOC(=O)c1c(NC(=O)C(Sc2ccccc2)c2ccccc2)sc(C(=O)N(C)C)c1C (stereo not given) | -6 | 19 | 2 | 10* | 13 | -15
N=C(N)SCc1cn(-c2ccccc2)nc1-c1ccc(Br)cc1 | 54* | 85* | 13 | -1 | 11 | -31
CS(=O)(=O)C1=NSC2=NC(=O)/C(=C\c3ccc(-c4ccccc4)o3)C(=N)N21 | -30 | -1 | -1 | 3 | 12 | 60*
COCCn1c(COc2ccc(C)cc2)nc2ccccc21 | 2 | 6 | 1 | 1 | · | -10
CCOC(=O)c1c(NC(=O)C2CCN(S(=O)(=O)c3cccs3)CC2)sc(C)c1C | -40 | 75* | 6 | 2 | · | -9
COc1ccc(/C=C(\C#N)C(=O)OCC(=O)Nc2ccc(-c3nc4ccc(C)cc4s3)cc2)cc1 | -60 | -10 | 28 | 1 | 19 | -15
CCCCc1ccc(-c2nc(NC(=O)C3C4CCC(O4)C3C(=O)O)sc2C)cc1 (stereo not given) | -21 | 88* | 1 | 0 | · | -14
CCC(C)c1ccc(OCc2ccc(C(=O)OC)o2)cc1 (stereo not given) | -2 | · | 7 | · | 9 | ·
CCOc1ccc2nc(NC(=O)c3cccc(-c4cc5ccccc5oc4=O)c3)sc2c1 | 57* | -23 | 43 | 1 | 14 | -33
Cc1nc(NC2=NCN(C3CCCCC3C)CN2)nc2ccccc12 (stereo not given) | -16 | 86* | -1 | 1 | · | 2
CCC1C(=O)N(C)CCc2ccccc21 (stereo not given) | -5 | -8 | 1 | 1 | 8 | 0
C/C(=N\N=C(/N)SC1CC(=O)N(c2ccc(Cl)cc2)C1=O)c1cccs1 (stereo not given) | -16 | 60* | 0 | 0 | · | -3
COC(=O)Nc1csc2c1NC(=O)CCCC2 | -12 | · | -1 | · | 16 | ·
CN1CCN(CCCN2c3ccccc3Sc3ccc(Cl)cc32)CC1 | 110*! | 94* | 3 | 0 | 13 | -43
COc1ccccc1OCC(=O)Nc1ccc(S(=O)(=O)N2CCCCCC2)cc1 | -9 | 13 | 0 | 8 | · | -6
COc1ccc(NC(=O)COC(=O)Cc2ccc(-c3ccccc3)cc2)c(OC)c1 | -10 | -1 | 1 | 7 | 7 | -5
Cc1cccc(NS(=O)(=O)c2cc(NC(=O)CC(=O)c3ccc([N+](=O)[O-])cc3)ccc2C)c1 | 35* | -14 | 20 | 2 | 24 | 8
Cc1cc(C)c2c(=O)n(CC(=O)NCCCN3CCOCC3)sc2n1 | -10 | 17 | -3 | 0 | · | -4
Cc1ccc(S(=O)(=O)c2nc(C)oc2NCc2ccccc2)cc1 | -10 | -6 | 1 | -1 | · | 5
CC(C)(C)c1nc(SCC(=O)c2ccccc2)c2ccccc2n1 | -2 | 53 | 13 | 9.4* | 5 | -17
CCCCCCc1cc2cc(C(=O)Nc3ccccc3OC)c(=O)oc2cc1O | 4 | -11 | 15 | 0 | -2 | 80*
N#Cc1sc2nc(-c3cccs3)cc(-c3ccc(F)cc3)c2c1N | -7 | -5 | -3 | 6 | 9 | 37*
SMILES | p47phox inh | WT yeast gro inh | Hck-Nef inh | RAM network inh | Biofilm kill mix | Arbovirus inh
O=S(=O)(Cc1ccccc1)NCC1CCCN(Cc2ccc(F)c(F)c2)C1 (stereo not given) | -1 | -6 | 14 | -1 | 16 | 1
OCCN1CCN(CCCN2c3ccccc3Sc3ccc(C(F)(F)F)cc32)CC1 | 3 | 85 | -2 | -1 | 16 | -44
O=C(Nc1ccc(F)cc1F)N1CCC(c2nc3ccccc3o2)CC1 | -9 | 2 | 4 | -1 | 14 | 10
COc1ccc(CN2C(=O)c3ccccc3C(/C=N/OCc3ccc(Cl)cc3)C2=O)cc1 (stereo not given) | -13 | 8 | 2 | 10* | · | -4
Cc1ccc(NC(=O)c2cc(C)n(-c3ccccc3)c2C)cc1 | -16 | 41 | 2 | 3 | 15 | -3
Oc1ccccc1/C=N/n1c2ccccc2c2ccccc21 | 3 | -14 | 1 | 9.7* | · | 10
Cc1cccc(C)c1OCCNC(=O)c1ccc2ccccc2n1 | -9 | 68* | -19 | 1 | 1 | -3
COc1cc(OC)nc(Oc2ccccc2C(=O)Oc2ccc(Cl)cc2)n1 | -1 | 68* | 0 | 7 | · | 5
COc1ccc(/C=C/C2=NN(Cc3ccccc3)C(=O)CC2)cc1 | -9 | 12 | 18 | 5 | 24 | -3
CNS(=O)(=O)c1cccc(C(=O)OCC(=O)N2CCc3ccccc3C2)c1 | 30* | 11 | -2 | 1 | · | -3
O=C(Nc1ccccc1)c1ccccc1NS(=O)(=O)c1ccc(Cl)s1 | -14 | 53 | -2 | 5 | · | -24
Cc1ccc(-c2nc3ccccc3s2)cc1NC(=S)NC(=O)c1ccccc1 | -5 | 1 | 38 | 2 | · | -8
O=C(CSc1nnc(-c2cccc(F)c2)o1)Nc1nncs1 | -5 | -1 | 25 | 0 | -8 | 13
O=C(NC(=S)Nc1ccccc1)c1ccc(-c2ccccc2)cc1 | -9 | 8 | 3 | 9.4* | 13 | 12
COC(=O)c1ccc(C(=O)OC)c(N)c1 | -19 | 0 | 86* | 0 | · | -3
CCOc1ccc2c(c1)C(N(CCN1CCOCC1)C(=S)Nc1ccccc1OC)CC(C)(C)O2 (stereo not given) | -8 | 13 | 6 | 3 | 17 | 8
CC(Oc1ccc(Cl)cc1)c1ccc(C#N)c(=O)[nH]1 (stereo not given) | -2 | 0 | -15 | 0 | 17 | 6
CCOc1ccc(-c2csc(NC(=O)CSCC(=O)O)n2)c2ccccc12 | -5 | -6 | 16 | 4 | 21 | 32*
Cn1c(=O)c2c(ncn2CC(=O)OCC(=O)Nc2ccccc2Cl)n(C)c1=O | -3 | -14 | 0 | 1 | 12 | -8
CCCOC(=O)c1c(NC(=O)/C=C/c2cnn(C)c2C)sc(C(=O)OCC)c1C | -8 | 56 | -2 | 1 | · | -20
O=C(c1cc2ccccc2o1)N1CCN(c2ccccc2Cl)CC1 | -10 | 75* | 2 | 6 | · | 8
CCOC(=O)C(=O)Nc1cc(Cl)ccc1C | -8 | -22 | 6 | 2 | 12 | 7
Cc1ccc(-c2nc(C=Nc3ccccc3)c(O)o2)cc1 | · | -3 | -5 | 2 | 14 | -10
C#CCN1C(=O)S/C(=C/C=C/c2ccc(N(C)C)cc2)C1=O | 44* | 19 | 5 | 5 | 8 | -13
